The source made the active and inactive calls.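 How the source made its calls: active means IC50 at or below 1000 nM for PAD4 enzyme inhibition; inactive means IC50 above 1000 nM.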
Molecular target: Protein-arginine deiminase type-4 (Homo sapiens) (UniProt Q9UM07)
Test: PAD4 enzyme inhibition potency, late-stage follow-up, biochemical, BAEE substrate, citrulline absorbance, 0-6 µM range (AID 588419)
Settings: recombinant PAD4, BAEE citrulline colorimetric absorbance
Method in brief: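 assay system = recombinant PAD4 | buffer or medium = Tris-HCl pH 7.6, CaCl2, DTT | reagent = 10 mM BAEE | compound dosing = Seven-point compound series spanning 0 to 6 µM | incubation = 15 min preincubation plus 15 min reaction, 37 °C | measured by = absorbance at 540 nm | read-out basis = IC50 from citrulline formation, quantified via citrulline standard curve | replication = duplicate dose-response curves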

Chain of Protein-arginine deiminase type-4 (Homo sapiens) (Q9UM07 whole entry, looked up): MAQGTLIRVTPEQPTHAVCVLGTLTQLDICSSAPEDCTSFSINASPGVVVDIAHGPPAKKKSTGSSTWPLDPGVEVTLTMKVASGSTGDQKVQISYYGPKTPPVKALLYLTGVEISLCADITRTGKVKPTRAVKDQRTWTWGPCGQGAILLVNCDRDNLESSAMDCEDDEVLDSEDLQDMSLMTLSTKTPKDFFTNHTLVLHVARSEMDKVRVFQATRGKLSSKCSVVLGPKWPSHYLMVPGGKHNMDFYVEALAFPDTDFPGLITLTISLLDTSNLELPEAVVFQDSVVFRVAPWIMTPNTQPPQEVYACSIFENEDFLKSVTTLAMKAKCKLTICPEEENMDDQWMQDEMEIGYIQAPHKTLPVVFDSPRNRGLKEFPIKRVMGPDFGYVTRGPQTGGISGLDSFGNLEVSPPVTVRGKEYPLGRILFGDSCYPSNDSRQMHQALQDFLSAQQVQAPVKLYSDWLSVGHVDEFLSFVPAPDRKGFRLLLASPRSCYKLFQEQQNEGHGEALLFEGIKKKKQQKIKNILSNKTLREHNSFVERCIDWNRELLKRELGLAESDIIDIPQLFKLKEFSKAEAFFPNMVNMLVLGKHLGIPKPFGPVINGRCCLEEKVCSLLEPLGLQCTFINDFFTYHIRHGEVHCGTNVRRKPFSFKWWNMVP

SMILES: COC1=C(I)C(=O)c2nc(C#N)ccc2C1=O
- IC50: inactive

From PubChem BioAssay AID588419 (The Scripps Research Institute Molecular Screening Center, 2011)
